# Laboratory results taken from ChEMBL document CHEMBL1141421, “Chemical transformation and biological activities of ambrein, a major product of ambergris from Physeter macrocephalus (sperm whale)” (J Nat Prod, 2007).
# Assay: Antiinflammatory activity assessed as inhibition of fMLP-induced elastase release in human neutrophils at 10 ug/mL relative to control
# Type: functional, cell-based, Neutrophil
# Conditions: not given
# How it was run: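 Neutrophils (6 × 10⁵/mL) supplemented with MeO-Suc-Ala-Ala-Pro-Val-p-nitroanilide (100 µM) elastase substrate, equilibrated 2 min at 37 °C, then exposed to test sample for 5 min. Stimulation with FMLP (100 nM)/cytochalasin B (0.5 µg/mL); elastase release followed continuously as absorbance change at 405 nm. DMSO-treated cells served as the 100% reference.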
row,Structure (SMILES),Elastase release (% of DMSO control) [%]
1,O=c1c(-c2ccc(O)cc2)coc2cc(O)cc(O)c12 [GENISTEIN],51.6
2,C=C1CCCC(C)(C)[C@@H]1C[C@H](OC(=O)c1ccccc1)/C(C)=C/CC[C@@H]1[C@@]2(C)CCCC(C)(C)[C@@H]2CC[C@@]1(C)O,115.5
3,C=C1CCCC(C)(C)[C@@H]1C[C@@H]1O[C@]2(C)CC[C@H]3C(C)(C)CCC[C@]3(C)[C@H]2CC/C=C\1C,82
4,C=C1CCCC(C)(C)[C@@H]1CC/C(=C\CC[C@@H]1[C@@]2(C)CCCC(C)(C)[C@@H]2CC[C@@]1(C)O)CO,74.4
5,C=C1CCCC(C)(C)[C@@H]1CC[C@](C)(O)[C@@H]1CCC2[C@@](C)(CC[C@H]3C(C)(C)CCC[C@]23C)O1 (some centres undefined),81.3
6,C=C1CCCC(C)(C)[C@@H]1C/C=C(\C)[C@H]1CC[C@@H]2[C@@]3(C)CCCC(C)(C)[C@@H]3CC[C@@]2(C)O1,92.2
7,C=C1CCCC(C)(C)[C@@H]1CC/C(=C/CC[C@@H]1[C@@]2(C)CCCC(C)(C)[C@@H]2CC[C@@]1(C)O)COC(=O)c1ccccc1,75.6
8,C=C1CCCC(C)(C)[C@@H]1C[C@@H](OC(=O)c1ccccc1)/C(C)=C/CC[C@@H]1[C@@]2(C)CCCC(C)(C)[C@@H]2CC[C@@]1(C)O,85.6
9,C=C1CCCC(C)(C)[C@@H]1C[C@@H](O)/C(C)=C/CC[C@@H]1[C@@]2(C)CCCC(C)(C)[C@@H]2CC[C@@]1(C)O,79.3
10,C=C1CCCC(C)(C)[C@@H]1C[C@H](O)/C(C)=C/CC[C@@H]1[C@@]2(C)CCCC(C)(C)[C@@H]2CC[C@@]1(C)O,132.7
11,C=C1CCCC(C)(C)[C@@H]1CC(=O)/C(C)=C/CC[C@@H]1[C@@]2(C)CCCC(C)(C)[C@@H]2CC[C@@]1(C)O,95.1

# Same assay, conditions: Homo sapiens, Neutrophil
row,Structure (SMILES),IC50 [mg/L]
1,C=C1CCCC(C)(C)[C@@H]1CC/C(C)=C/CC[C@@H]1[C@@]2(C)CCCC(C)(C)[C@@H]2CC[C@@]1(C)O [AMBREIN],4.6

# Assay: Cytotoxicity against human hepa59T/VGH cells by MTT assay
# Type: cell-based, Hepa 59T/VGH
# Conditions: read-out: ED50 (the source's name)
# How it was run: (§1)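 MTT read-out on human tumour cells: Hepa59T/VGH liver carcinoma, WiDr colon adenocarcinoma, A-549 lung carcinoma and MCF-7 breast adenocarcinoma. ED50 taken as the sample concentration giving 50% lower absorbance than untreated cells.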
row,Structure (SMILES),CC50 [mg/L]
1,C=C1CCCC(C)(C)[C@@H]1C[C@H](OC(=O)c1ccccc1)/C(C)=C/CC[C@@H]1[C@@]2(C)CCCC(C)(C)[C@@H]2CC[C@@]1(C)O,> 10
2,C=C1CCCC(C)(C)[C@@H]1CC/C(C)=C/CC[C@@H]1[C@@]2(C)CCCC(C)(C)[C@@H]2CC[C@@]1(C)O [AMBREIN],> 10
3,C=C1CCCC(C)(C)[C@@H]1C[C@@H]1O[C@]2(C)CC[C@H]3C(C)(C)CCC[C@]3(C)[C@H]2CC/C=C\1C,> 10
4,C=C1CCCC(C)(C)[C@@H]1CC/C(=C\CC[C@@H]1[C@@]2(C)CCCC(C)(C)[C@@H]2CC[C@@]1(C)O)CO,> 10
5,C=C1CCCC(C)(C)[C@@H]1CC[C@](C)(O)[C@@H]1CCC2[C@@](C)(CC[C@H]3C(C)(C)CCC[C@]23C)O1 (some centres undefined),> 10
6,C=C1CCCC(C)(C)[C@@H]1C/C=C(\C)[C@H]1CC[C@@H]2[C@@]3(C)CCCC(C)(C)[C@@H]3CC[C@@]2(C)O1,> 10
7,C=C1CCCC(C)(C)[C@@H]1CC/C(=C/CC[C@@H]1[C@@]2(C)CCCC(C)(C)[C@@H]2CC[C@@]1(C)O)COC(=O)c1ccccc1,> 10
8,C=C1CCCC(C)(C)[C@@H]1C[C@@H](OC(=O)c1ccccc1)/C(C)=C/CC[C@@H]1[C@@]2(C)CCCC(C)(C)[C@@H]2CC[C@@]1(C)O,> 10
9,C=C1CCCC(C)(C)[C@@H]1C[C@@H](O)/C(C)=C/CC[C@@H]1[C@@]2(C)CCCC(C)(C)[C@@H]2CC[C@@]1(C)O,> 10
10,C=C1CCCC(C)(C)[C@@H]1C[C@H](O)/C(C)=C/CC[C@@H]1[C@@]2(C)CCCC(C)(C)[C@@H]2CC[C@@]1(C)O,5.7
11,C=C1CCCC(C)(C)[C@@H]1CC(=O)/C(C)=C/CC[C@@H]1[C@@]2(C)CCCC(C)(C)[C@@H]2CC[C@@]1(C)O,6.8
12,COc1cccc2c1C(=O)c1c(O)c3c(c(O)c1C2=O)C[C@@](O)(C(=O)CO)C[C@@H]3O[C@H]1C[C@H](N)[C@H](O)[C@H](C)O1 [DOXORUBICIN],0.11
13,C=C1CCCC(C)(C)[C@@H]1CCC(C)=O,> 10

# Assay: Cytotoxicity against human WiDr cells by MTT assay
# Type: cell-based
# Conditions: read-out: ED50 (the source's name)
# How it was run: as §1
row,Structure (SMILES),CC50 [mg/L]
1,C=C1CCCC(C)(C)[C@@H]1C[C@H](OC(=O)c1ccccc1)/C(C)=C/CC[C@@H]1[C@@]2(C)CCCC(C)(C)[C@@H]2CC[C@@]1(C)O,> 10
2,C=C1CCCC(C)(C)[C@@H]1CC/C(C)=C/CC[C@@H]1[C@@]2(C)CCCC(C)(C)[C@@H]2CC[C@@]1(C)O [AMBREIN],> 10
3,C=C1CCCC(C)(C)[C@@H]1C[C@@H]1O[C@]2(C)CC[C@H]3C(C)(C)CCC[C@]3(C)[C@H]2CC/C=C\1C,> 10
4,C=C1CCCC(C)(C)[C@@H]1CC/C(=C\CC[C@@H]1[C@@]2(C)CCCC(C)(C)[C@@H]2CC[C@@]1(C)O)CO,> 10
5,C=C1CCCC(C)(C)[C@@H]1CC[C@](C)(O)[C@@H]1CCC2[C@@](C)(CC[C@H]3C(C)(C)CCC[C@]23C)O1 (some centres undefined),> 10
6,C=C1CCCC(C)(C)[C@@H]1C/C=C(\C)[C@H]1CC[C@@H]2[C@@]3(C)CCCC(C)(C)[C@@H]3CC[C@@]2(C)O1,> 10
7,C=C1CCCC(C)(C)[C@@H]1CC/C(=C/CC[C@@H]1[C@@]2(C)CCCC(C)(C)[C@@H]2CC[C@@]1(C)O)COC(=O)c1ccccc1,> 10
8,C=C1CCCC(C)(C)[C@@H]1C[C@@H](OC(=O)c1ccccc1)/C(C)=C/CC[C@@H]1[C@@]2(C)CCCC(C)(C)[C@@H]2CC[C@@]1(C)O,> 10
9,C=C1CCCC(C)(C)[C@@H]1C[C@@H](O)/C(C)=C/CC[C@@H]1[C@@]2(C)CCCC(C)(C)[C@@H]2CC[C@@]1(C)O,> 10
10,C=C1CCCC(C)(C)[C@@H]1C[C@H](O)/C(C)=C/CC[C@@H]1[C@@]2(C)CCCC(C)(C)[C@@H]2CC[C@@]1(C)O,7.8
11,C=C1CCCC(C)(C)[C@@H]1CC(=O)/C(C)=C/CC[C@@H]1[C@@]2(C)CCCC(C)(C)[C@@H]2CC[C@@]1(C)O,10
12,COc1cccc2c1C(=O)c1c(O)c3c(c(O)c1C2=O)C[C@@](O)(C(=O)CO)C[C@@H]3O[C@H]1C[C@H](N)[C@H](O)[C@H](C)O1 [DOXORUBICIN],0.12
13,C=C1CCCC(C)(C)[C@@H]1CCC(C)=O,> 10

# Assay: Cytotoxicity against human MCF7 cells by MTT assay
# Type: cell-based
# Conditions: read-out: ED50 (the source's name)
# How it was run: as §1
row,Structure (SMILES),CC50 [mg/L]
1,C=C1CCCC(C)(C)[C@@H]1C[C@H](OC(=O)c1ccccc1)/C(C)=C/CC[C@@H]1[C@@]2(C)CCCC(C)(C)[C@@H]2CC[C@@]1(C)O,> 10
2,C=C1CCCC(C)(C)[C@@H]1CC/C(C)=C/CC[C@@H]1[C@@]2(C)CCCC(C)(C)[C@@H]2CC[C@@]1(C)O [AMBREIN],> 10
3,C=C1CCCC(C)(C)[C@@H]1C[C@@H]1O[C@]2(C)CC[C@H]3C(C)(C)CCC[C@]3(C)[C@H]2CC/C=C\1C,> 10
4,C=C1CCCC(C)(C)[C@@H]1CC/C(=C\CC[C@@H]1[C@@]2(C)CCCC(C)(C)[C@@H]2CC[C@@]1(C)O)CO,> 10
5,C=C1CCCC(C)(C)[C@@H]1CC[C@](C)(O)[C@@H]1CCC2[C@@](C)(CC[C@H]3C(C)(C)CCC[C@]23C)O1 (some centres undefined),> 10
6,C=C1CCCC(C)(C)[C@@H]1C/C=C(\C)[C@H]1CC[C@@H]2[C@@]3(C)CCCC(C)(C)[C@@H]3CC[C@@]2(C)O1,> 10
7,C=C1CCCC(C)(C)[C@@H]1CC/C(=C/CC[C@@H]1[C@@]2(C)CCCC(C)(C)[C@@H]2CC[C@@]1(C)O)COC(=O)c1ccccc1,> 10
8,C=C1CCCC(C)(C)[C@@H]1C[C@@H](OC(=O)c1ccccc1)/C(C)=C/CC[C@@H]1[C@@]2(C)CCCC(C)(C)[C@@H]2CC[C@@]1(C)O,> 10
9,C=C1CCCC(C)(C)[C@@H]1C[C@@H](O)/C(C)=C/CC[C@@H]1[C@@]2(C)CCCC(C)(C)[C@@H]2CC[C@@]1(C)O,> 10
10,C=C1CCCC(C)(C)[C@@H]1C[C@H](O)/C(C)=C/CC[C@@H]1[C@@]2(C)CCCC(C)(C)[C@@H]2CC[C@@]1(C)O,4
11,C=C1CCCC(C)(C)[C@@H]1CC(=O)/C(C)=C/CC[C@@H]1[C@@]2(C)CCCC(C)(C)[C@@H]2CC[C@@]1(C)O,8.5
12,COc1cccc2c1C(=O)c1c(O)c3c(c(O)c1C2=O)C[C@@](O)(C(=O)CO)C[C@@H]3O[C@H]1C[C@H](N)[C@H](O)[C@H](C)O1 [DOXORUBICIN],0.12
13,C=C1CCCC(C)(C)[C@@H]1CCC(C)=O,> 10

# Assay: Cytotoxicity against human A549 cells by MTT assay
# Type: cell-based
# Conditions: read-out: ED50 (the source's name)
# How it was run: as §1
row,Structure (SMILES),CC50 [mg/L]
1,C=C1CCCC(C)(C)[C@@H]1C[C@H](OC(=O)c1ccccc1)/C(C)=C/CC[C@@H]1[C@@]2(C)CCCC(C)(C)[C@@H]2CC[C@@]1(C)O,> 10
2,C=C1CCCC(C)(C)[C@@H]1CC/C(C)=C/CC[C@@H]1[C@@]2(C)CCCC(C)(C)[C@@H]2CC[C@@]1(C)O [AMBREIN],> 10
3,C=C1CCCC(C)(C)[C@@H]1C[C@@H]1O[C@]2(C)CC[C@H]3C(C)(C)CCC[C@]3(C)[C@H]2CC/C=C\1C,> 10
4,C=C1CCCC(C)(C)[C@@H]1CC/C(=C\CC[C@@H]1[C@@]2(C)CCCC(C)(C)[C@@H]2CC[C@@]1(C)O)CO,> 10
5,C=C1CCCC(C)(C)[C@@H]1CC[C@](C)(O)[C@@H]1CCC2[C@@](C)(CC[C@H]3C(C)(C)CCC[C@]23C)O1 (some centres undefined),> 10
6,C=C1CCCC(C)(C)[C@@H]1C/C=C(\C)[C@H]1CC[C@@H]2[C@@]3(C)CCCC(C)(C)[C@@H]3CC[C@@]2(C)O1,> 10
7,C=C1CCCC(C)(C)[C@@H]1CC/C(=C/CC[C@@H]1[C@@]2(C)CCCC(C)(C)[C@@H]2CC[C@@]1(C)O)COC(=O)c1ccccc1,> 10
8,C=C1CCCC(C)(C)[C@@H]1C[C@@H](OC(=O)c1ccccc1)/C(C)=C/CC[C@@H]1[C@@]2(C)CCCC(C)(C)[C@@H]2CC[C@@]1(C)O,> 10
9,C=C1CCCC(C)(C)[C@@H]1C[C@@H](O)/C(C)=C/CC[C@@H]1[C@@]2(C)CCCC(C)(C)[C@@H]2CC[C@@]1(C)O,> 10
10,C=C1CCCC(C)(C)[C@@H]1C[C@H](O)/C(C)=C/CC[C@@H]1[C@@]2(C)CCCC(C)(C)[C@@H]2CC[C@@]1(C)O,6.4
11,C=C1CCCC(C)(C)[C@@H]1CC(=O)/C(C)=C/CC[C@@H]1[C@@]2(C)CCCC(C)(C)[C@@H]2CC[C@@]1(C)O,5.3
12,COc1cccc2c1C(=O)c1c(O)c3c(c(O)c1C2=O)C[C@@](O)(C(=O)CO)C[C@@H]3O[C@H]1C[C@H](N)[C@H](O)[C@H](C)O1 [DOXORUBICIN],0.21
13,C=C1CCCC(C)(C)[C@@H]1CCC(C)=O,> 10
